From ChEMBL document CHEMBL1150273, “Aza-peptidyl Michael acceptors. A new class of potent and selective inhibitors of asparaginyl endopeptidases (legumains) from evolutionarily diverse pathogens” (J Med Chem, 2008) come the findings set out here.

Data set [1] is filed under the species Sus scrofa. Briefly: Inhibition of pig AE assessed as ratio of pseudo-first-order inhibition rate constant to inhibitor concentration. In short, it runs like this: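 Pig AE in 39.5 mM citric acid, 121 mM Na2HPO4, 1 mM EDTA, 0.1% CHAPS, 0.015% Brij, 1 mM DTT.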
A short description of data set [2]: Inhibition of Trichomonas vaginalis G3 AE1 expressed in Pichia pastoris after 20 mins. In short, it runs like this:
(§1)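 Recombinant AE zymogens expressed in Pichia pastoris; SmAE and TvAE1 autoactivated in 0.5 M sodium acetate, 4 mM DTT, pH 4.5, 37 °C, 3 h to overnight; IrAE used without activation. Buffer 0.1 M citrate phosphate, 4 mM DTT, pH 6.8 (SmAE, TvAE1) or pH 5.5 (IrAE). Inhibitor 2.0–0.0002 µM final, 20 min preincubation at room temperature; 10 µM final Cbz-Ala-Ala-Asn-AMC, 20 min; IC50 from RFU/min vs concentration.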

Data set [3] is described as follows: Inhibition of Ixodes ricinus AE expressed in Pichia pastoris after 20 mins. In short, it runs like this: as §1
A short description of data set [4]: (§2) Inhibition of Schistosoma mansoni AE expressed in Pichia pastoris after 20 mins. The method, boiled down:
as §1

Data set [5] concerns the target T1, Caspase-3 (Homo sapiens) (UniProt P42574).
T1 sequence (whole entry): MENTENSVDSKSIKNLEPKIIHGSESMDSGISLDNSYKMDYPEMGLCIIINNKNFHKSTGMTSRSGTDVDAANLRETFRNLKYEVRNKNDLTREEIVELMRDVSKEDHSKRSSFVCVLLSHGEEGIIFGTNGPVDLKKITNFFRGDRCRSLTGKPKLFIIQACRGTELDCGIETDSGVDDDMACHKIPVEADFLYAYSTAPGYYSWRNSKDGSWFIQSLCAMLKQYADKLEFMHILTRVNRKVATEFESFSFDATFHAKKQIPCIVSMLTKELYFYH
Briefly: Inhibition of caspase 3 assessed as ratio of pseudo-first-order inhibition rate constant to inhibitor concentration. The method, boiled down:
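Caspase-3 (1 nM final) preactivated 10 min at 37 °C in 40 mM Pipes, 200 mM NaCl, 0.2% CHAPS, 20% sucrose mixed 1:1 with 20 mM DTT, pH 7.2; enzyme added to inhibitor plus Ac-Asp-Glu-Val-Asp-AMC; progress curves 20 min at 37 °C (ex 360, em 465 nm); duplicates; rates corrected for substrate (KM 9.7 µM).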

Data set [6] deals with T2, Caspase-6 (Homo sapiens) (UniProt P55212).
T2 sequence (whole entry): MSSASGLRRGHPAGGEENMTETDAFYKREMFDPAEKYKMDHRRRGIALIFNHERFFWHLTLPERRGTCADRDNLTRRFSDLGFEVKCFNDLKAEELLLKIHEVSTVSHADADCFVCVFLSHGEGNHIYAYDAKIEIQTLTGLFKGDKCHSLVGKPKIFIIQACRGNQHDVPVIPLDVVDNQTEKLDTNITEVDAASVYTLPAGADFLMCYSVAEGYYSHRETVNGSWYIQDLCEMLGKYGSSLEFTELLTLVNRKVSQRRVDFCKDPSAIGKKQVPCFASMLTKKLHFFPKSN
Kind of data set: Inhibition of caspase 6 assessed as ratio of pseudo-first-order inhibition rate constant to inhibitor concentration. In short, it runs like this:
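Caspase-6 at 5 nM final, assayed in the same Pipes/NaCl/CHAPS/sucrose/DTT buffer, pH 7.2, 37 °C with Ac-Asp-Glu-Val-Asp-AMC by the progress curve method; inhibitor stocks 5 × 10^-3 to 2.42 × 10^-6 M in DMSO; rates corrected for substrate using KM 236.35 µM.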

For data set [7], the target named is Caspase-8 (Homo sapiens) (UniProt Q14790). Kind of data set: Inhibition of caspase 8 assessed as ratio of pseudo-first-order inhibition rate constant to inhibitor concentration. The method, boiled down:
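Caspase-8 at 50 nM final, assayed in the same Pipes/NaCl/CHAPS/sucrose/DTT buffer, pH 7.2, 37 °C with Ac-Asp-Glu-Val-Asp-AMC by the progress curve method; inhibitor stocks 5 × 10^-3 to 2.42 × 10^-6 M in DMSO; rates corrected for substrate using KM 6.79 µM.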

Data set [8] has as its target T3, Calpain-1 catalytic subunit (Homo sapiens) (UniProt P07384).
T3 sequence (whole entry): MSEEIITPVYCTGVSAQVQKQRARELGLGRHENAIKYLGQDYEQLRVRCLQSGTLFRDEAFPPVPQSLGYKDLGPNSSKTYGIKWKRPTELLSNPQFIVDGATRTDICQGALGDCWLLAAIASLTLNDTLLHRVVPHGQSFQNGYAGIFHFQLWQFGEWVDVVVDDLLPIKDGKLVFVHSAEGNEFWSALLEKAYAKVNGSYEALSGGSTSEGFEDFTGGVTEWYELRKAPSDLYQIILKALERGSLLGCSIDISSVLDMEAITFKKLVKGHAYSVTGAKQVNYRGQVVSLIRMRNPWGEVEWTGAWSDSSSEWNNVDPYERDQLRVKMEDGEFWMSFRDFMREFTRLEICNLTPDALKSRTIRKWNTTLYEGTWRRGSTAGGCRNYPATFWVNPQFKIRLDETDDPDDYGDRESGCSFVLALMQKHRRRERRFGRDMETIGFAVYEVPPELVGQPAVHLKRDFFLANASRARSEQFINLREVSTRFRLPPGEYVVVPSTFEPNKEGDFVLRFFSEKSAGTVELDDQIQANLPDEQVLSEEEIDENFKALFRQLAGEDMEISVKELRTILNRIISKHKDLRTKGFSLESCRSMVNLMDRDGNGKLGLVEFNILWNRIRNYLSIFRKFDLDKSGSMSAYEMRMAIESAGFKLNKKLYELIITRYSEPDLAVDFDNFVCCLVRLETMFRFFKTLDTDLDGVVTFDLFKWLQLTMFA
Briefly: Inhibition of calpain 1 assessed as ratio of pseudo-first-order inhibition rate constant to inhibitor concentration.

Data set [9] has as its target T4, Papain (Carica papaya) (UniProt P00784).
T4 sequence (whole entry): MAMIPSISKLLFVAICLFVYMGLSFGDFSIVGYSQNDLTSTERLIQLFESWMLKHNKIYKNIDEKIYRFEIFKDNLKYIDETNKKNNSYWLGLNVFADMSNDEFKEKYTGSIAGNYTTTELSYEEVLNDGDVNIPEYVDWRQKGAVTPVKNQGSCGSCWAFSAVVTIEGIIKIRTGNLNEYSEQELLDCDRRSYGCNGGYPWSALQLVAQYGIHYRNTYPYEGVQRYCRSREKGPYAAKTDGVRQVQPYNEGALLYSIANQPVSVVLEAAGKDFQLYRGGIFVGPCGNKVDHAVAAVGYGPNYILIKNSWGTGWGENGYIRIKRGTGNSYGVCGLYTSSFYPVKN
Briefly: Inhibition of papain assessed as ratio of pseudo-first-order inhibition rate constant to inhibitor concentration. In short, it runs like this: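 Papain, about 0.29 mg/mL, incubated with inhibitor in 50 mM Hepes, 2.5 mM DTT, 2.5 mM EDTA, pH 7.5; aliquots taken over time into 53.7 µM Cbz-Phe-Arg-pNA; p-nitroanilide release read at 405 nm at room temperature; pseudo-first-order inactivation kinetics.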

Data set [10] concerns the target Cathepsin B (Homo sapiens) (UniProt P07858). Briefly: Inhibition of cathepsin B assessed as ratio of pseudo-first-order inhibition rate constant to inhibitor concentration.
For data set [11], the target named is Lys-gingipain HG66 (Porphyromonas gingivalis) (UniProt P72197). Briefly: Inhibition of Porphyromonas gingivalis gingipain K assessed as ratio of pseudo-first-order inhibition rate constant to inhibitor concentration. In short, it runs like this:
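Gingipain K diluted to 4.61 nM in 0.2 M Tris-HCl, 0.1 M NaCl, 5 mM CaCl2, 2 mM DTT, pH 8.0 and incubated with inhibitor (DMSO) at room temperature; aliquots taken at intervals into buffer with Suc-Ala-Phe-Lys-AMC; fluorescence at 465 nm; pseudo-first-order kinetics.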

Data set [12] concerns the target T5, Clostripain (Clostridium histolyticum) (UniProt P09870).
T5 sequence (whole entry): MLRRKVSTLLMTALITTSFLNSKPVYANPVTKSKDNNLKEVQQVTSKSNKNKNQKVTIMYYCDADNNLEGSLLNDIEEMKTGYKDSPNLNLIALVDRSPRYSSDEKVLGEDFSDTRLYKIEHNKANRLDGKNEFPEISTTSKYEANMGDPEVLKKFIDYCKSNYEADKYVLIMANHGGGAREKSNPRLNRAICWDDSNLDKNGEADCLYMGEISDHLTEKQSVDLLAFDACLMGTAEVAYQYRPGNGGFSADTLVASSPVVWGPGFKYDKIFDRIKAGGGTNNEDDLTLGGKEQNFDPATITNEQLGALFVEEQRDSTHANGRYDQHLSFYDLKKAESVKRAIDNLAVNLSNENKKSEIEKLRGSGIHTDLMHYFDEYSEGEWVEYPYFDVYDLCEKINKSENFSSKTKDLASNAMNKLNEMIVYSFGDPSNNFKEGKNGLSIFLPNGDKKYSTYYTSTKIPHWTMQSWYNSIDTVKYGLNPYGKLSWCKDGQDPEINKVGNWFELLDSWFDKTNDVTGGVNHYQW
Briefly: Inhibition of sClostridium histolyticum clostripain assessed as ratio of pseudo-first-order inhibition rate constant to inhibitor concentration. Conditions: Hathewaya histolytica. In short, it runs like this: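 Clostripain activated in 8 mM DTT, then incubated with inhibitor (DMSO) in 20 mM Tris-HCl, 10 mM CaCl2, 0.005% Brij 35, 2 mM DTT, pH 7.6; aliquots taken at intervals into buffer with Cbz-Phe-Arg-AMC; fluorescence at 465 nm; pseudo-first-order kinetics.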

The test system of data set [13] is Schistosoma mansoni. Briefly: Inhibition of Schistosoma mansoni AE assessed as ratio of pseudo-first-order inhibition rate constant to inhibitor concentration. The method, boiled down: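 Autoactivated recombinant SmAE added to six inhibitor concentrations (0–1 µM final) in 0.1 M citrate phosphate, 2 mM DTT, pH 6.8 with 20 µM Cbz-Ala-Ala-Asn-AMC; progress followed every 2 s for 30 min at 25 °C (ex 355, em 460 nm); kobs/[I] by nonlinear regression, corrected for substrate by factor 1.33.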

The test system of data set [14] is Schistosoma mansoni. Described as §2. In short, it runs like this: as §1
The nature of data set [15]: Stability assessed as half life in citrate phosphate buffer at pH 6.8 in presence of dithiothreitol. Conditions: citrate phosphate buffer with dithiothreitol. The class given is physicochemical.

The source made the active and inactive calls.

On to `C[C@H](NC(=O)OCc1ccccc1)C(=O)N[C@@H](C)C(=O)NN(CC(N)=O)C(=O)CCl`, for which, in [1], the Ratio worked out at 139000 M⁻¹ s⁻¹.
In the case of `C[C@H](NC(=O)OCc1ccccc1)C(=O)N[C@@H](C)C(=O)NN(CC(N)=O)C(=O)/C=C/C(=O)N1CCc2ccccc21`, the results for the IC50 in data set [2], in data set [3] and in data set [4] were 50 nM, 18 nM and 70 nM, respectively. In addition, the outcome in [5], in data set [6], in data set [7], in data set [8], in data set [9] and in data set [10] was inactive. In addition, the result in data set [12] was inactive. In addition, the Ratio in [11] was determined as 1 M⁻¹ s⁻¹.
On to `C[C@H](NC(=O)OCc1ccccc1)C(=O)N[C@@H](C)C(=O)NN(CC(N)=O)C(=O)COC(=O)c1ccccc1`, for which, in [1], the Ratio was 13 M⁻¹ s⁻¹.
With `CCOC(=O)[C@H]1O[C@@H]1C(=O)N(CC(N)=O)NC(=O)[C@H](C)NC(=O)[C@H](C)NC(=O)OCc1ccccc1`, in data set [4], the midpoint of inhibition, the IC50, lay at 53 nM. Moreover, the Ratio came out at 17400 M⁻¹ s⁻¹ in data set [13] and 43000 M⁻¹ s⁻¹ in data set [1].
In the case of `C/C=C/C=C/C(=O)N(CC(N)=O)NC(=O)[C@H](C)NC(=O)[C@H](C)NC(=O)OCc1ccccc1`, the IC50 (commonly the concentration that inhibits the measured activity by half) in [2] was found to be 8000 nM. The result in [14] was inactive.
In the case of `C[C@H](NC(=O)OCc1ccccc1)C(=O)N[C@@H](C)C(=O)NN(CC(N)=O)C(=O)/C=C/C(=O)c1ccccc1`, the IC50 was at least 10000 nM in data set [2] and over 20000 nM in [3]. Also, the outcome in data set [14] was inactive.
For the compound `CCN(CC)C(=O)/C=C/C(=O)N(CC(N)=O)NC(=O)[C@H](C)NC(=O)[C@H](C)NC(=O)OCc1ccccc1`, the IC50 in data set [2] was 2000 nM; in data set [3], 2700 nM. For the same compound, in [14], the outcome was inactive. The Ratio in data set [13] stood at 17400 M⁻¹ s⁻¹.
With `C[C@H](NC(=O)OCc1ccccc1)C(=O)N[C@@H](C)C(=O)NN(CC(N)=O)C(=O)/C=C/C(=O)NCCc1ccccc1`, the IC50 is 10 nM in [2], 350 nM in [3] and 600 nM in data set [4]. Also, the result in data set [5], in data set [6], in data set [7], in data set [8], in data set [10] and in [11] was inactive. The result in [12] was inactive. Further, the Ratio in data set [9] stood at 12 M⁻¹ s⁻¹.
On to `C=CCOC(=O)/C=C/C(CC(N)=O)NC(=O)[C@H](C)NC(=O)[C@H](C)NC(=O)OCc1ccccc1` (stereo not given in full), for which the Ratio in data set [1] amounted to 776 M⁻¹ s⁻¹.
On to `C[C@H](NC(=O)OCc1ccccc1)C(=O)N[C@@H](C)C(=O)NN(CC(N)=O)C(=O)/C=C/C(=O)OCc1ccccc1`, for which the IC50 in data set [2] was 5 nM; in [3], under 1 nM. Besides, the half-life (as a rule, the time needed for the level to fall by half in the phase considered) in data set [15] was 2.5 min.
